These results are taken from ChEMBL document CHEMBL3351951, “2-Octadecynoic acid as a dual life stage inhibitor of Plasmodium infections and plasmodial FAS-II enzymes” (Bioorg Med Chem Lett, 2014).

≈ marks a conversion by molar mass, not a printed value. Calls of active or inactive are those of the source. No cut-off for these calls is given here.

The nature of data set [1]: Inhibition of Plasmodium falciparum FabG. The procedure, abridged:
(§1)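 Recombinant P. falciparum FAS-II enzymes (FabI, FabZ, FabG) were assayed for inhibition. IC50 values (μg/ml) are the average of at least two independent assays run in duplicate.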

The nature of data set [2]: Inhibition of Plasmodium falciparum FabI. The gist of the method:
as §1

In data set [3] the test system is Plasmodium berghei. The experiment in a line: Antimalarial activity against liver stage of Plasmodium berghei infected in human Huh7 cells assessed as reduction in parasite load treated after 2 hrs of infection for 46 hrs by luciferase assay. Format: functional, organism-based. The note with it: Huh-7, Liver. The procedure, abridged:
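Huh7 hepatoma cells infected with luciferase-expressing P. berghei sporozoites. Parasite load measured by luciferase signal at 44 hpi (48 hpi in the figure legend) and expressed as percent of control. IC50 is the average of at least two independent assays run in duplicate.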

A short description of data set [4]: Cytotoxicity against human HuH7 cells assessed as cell viability by Alamar Blue assay. Format: cell-based. The note with it: huh-7. The gist of the method:
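Host-cell viability was measured in the same P. berghei-infected Huh7 wells. Cells were treated from 2 hpi, and Alamar Blue fluorescence was read at the time of infection analysis (48 hpi). Cell confluency is reported in arbitrary units.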
For orientation: The colour change of resazurin is a common sign of viable cells or microbes.

For data set [5], the species on record is Danio rerio. The experiment in a line: Hepatotoxicity in zebrafish larvae during 3 to 6 days of post-fertilization. Format: organism-based. The note with it: in vivo. The procedure, abridged: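 Larvae with DsRed-fluorescent livers are exposed from 3 dpf for 3 days, at a range of concentrations up to each compound's maximum tolerated concentration. Vehicle is 1% DMSO, and paracetamol 300 μM is the positive control. At 6 dpf, livers are imaged and scored as normal, reduced fluorescence, reduced size, enlarged or absent.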

Data set [6] can be described thus: Inhibition of Plasmodium falciparum FabZ. The gist of the method:
as §1

Data set [7] is filed under the species Danio rerio. The experiment in a line: Hepatotoxicity in zebrafish larvae at 300 uM measured during 3 to 6 days of post-fertilization. Format: organism-based. Particulars: in vivo. The gist of the method:
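Larvae with DsRed-fluorescent livers were exposed from 3 to 6 dpf; vehicle was 1% DMSO. At 6 dpf, livers were photographed under a stereomicroscope and scored as normal, reduced fluorescence, reduced size, enlarged or absent. Paracetamol 300 μM served as the positive control.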

Data set [8] concerns Plasmodium berghei. The experiment in a line: Antimalarial activity against liver stage of GFP-expressing Plasmodium berghei infected in human Huh7 cells assessed as reduction in parasite load treated after 2 hrs of infection for 46 hrs by confocal microscopy. Format: functional, organism-based. Particulars: Huh-7. The gist of the method:
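Huh7 hepatoma cells infected with GFP-expressing P. berghei sporozoites. Treated at 2 hpi for 46 h at single fixed concentrations; vehicle DMSO 0.4%. Cells fixed in 4% PFA. Exo-erythrocytic forms immunolabelled with anti-PbHsp70 and an Alexa-488 secondary antibody; nuclei stained with Hoechst. Imaged by confocal microscopy.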

Data set [9] is described as follows: Critical micelle concentration of the compound in 1X phosphate-buffered saline containing rhodamine 6G at 2.5 x 10^-6 M by spectrophotometry. Format: ADME. The note with it: buffer.
Another data set concerns Plasmodium falciparum. The experiment in a line: Antimalarial activity against blood stage of multidrug-resistant Plasmodium falciparum K1 after 72 hrs by [3H]hypoxanthine incorporation assay. Format: functional, organism-based. The procedure, abridged: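 Blood-stage P. falciparum K1 growth is measured by 3H-hypoxanthine incorporation. IC50 is given in μg/ml as the mean of at least two independent assays, each run in duplicate.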

Another data set relates to L6. The experiment in a line: Cytotoxicity against rat L6 cells. Format: cell-based.

Broadly, the IC50 is the concentration at which inhibition is half-maximal. Regarding `CCCCCCCCCCCC#CC(=O)O`, the half-maximal inhibitory concentration (IC50) in data set [1] is 5.5 µg/mL (≈ 24.5 µM); in [2] it was 1.2 µg/mL (≈ 5.35 µM); with Plasmodium berghei [3], 2.87 µg/mL (≈ 12.8 µM); in data set [6], 3.5 µg/mL (≈ 15.6 µM). In addition, in data set [4], the Activity entry is reported as “Non-toxic”. Further, the MTD in the data set filed under Danio rerio [5] came out at 1.2 µM.
Regarding `CC(=O)Nc1ccc(O)cc1` [ACETAMINOPHEN], in the data set listed under Danio rerio [7], the Activity result is “Toxic”.
In the case of `O=C(O[C@@H]1Cc2c(O)cc(O)cc2O[C@@H]1c1cc(O)c(O)c(O)c1)c1cc(O)c(O)c(O)c1` [EPIGALOCATECHIN GALLATE], the results for the IC50 in data set [1] and in data set [6] were 0.2 µg/mL (≈ 0.436 µM) and 0.03 µg/mL (≈ 0.0654 µM), respectively.
In data set [2], `Oc1cc(Cl)ccc1Oc1ccc(Cl)cc1Cl` [TRICLOSAN] gave an IC50 of 0.015 µg/mL (≈ 0.0518 µM).
`CCCCCCCCCCCCCCCC(=O)O` [PALMITIC ACID]: the IC50 was > 100 µg/mL in data set [1], > 100 µg/mL in data set [2], > 25 µg/mL in the data set on Plasmodium berghei [3] and > 100 µg/mL in data set [6]. In the data set listed under Danio rerio [5], this compound returned an MTD of 700 µM.
For `CCCCCCCCCCCCCCCC#CC(=O)O`, the IC50 in [1] was 0.8 µg/mL (≈ 2.85 µM); in [2] it was 0.3 µg/mL (≈ 1.07 µM); with Plasmodium berghei [3], 0.34 µg/mL (≈ 1.21 µM); with Plasmodium falciparum it was 6 µg/mL (≈ 21.4 µM); in data set [6] it was 0.28 µg/mL (≈ 0.998 µM). For the same compound, the inhibition result in the data set with Plasmodium berghei [8] was “Active”. The Activity result in data set [4] is listed as “Non-toxic”. Moreover, the CMC in data set [9] came out at 50 µg/mL. The same compound registered an MTD in the data set listed under Danio rerio [5] of 1 µM.
The compound `COc1cc([C@@H]2c3cc4c(cc3[C@H](O)[C@H]3COC(=O)[C@H]23)OCO4)cc(OC)c1OC` [PODOFILOX] yielded an IC50 in the data set with L6 of 0.02 µg/mL (≈ 0.0483 µM).
